Laboratory results reported in paper PMC9671271 (ACS infectious diseases, 2022).

Assays:
[1] = tested on: C. albicans cells; assay: Propidium iodide membrane permeability assay, confocal microscopy, yeast form; assay type: cell-based, Candida albicans SC5314; conditions: for membrane disruption (PI leakage): 12.5 μM Hist-5, 7.5 μM PI, 5 min, RT, PPB
[2] = tested on: C. albicans cells; conditions: acid form of ZQ; stated as known, no reference given; cited from earlier work
[3] = tested on: C. albicans hyphae; assay: Propidium iodide membrane permeability assay, hyphal form; assay type: cell-based, Candida albicans SC5314
Procedure, shortened: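 Colony from YPD agar (30 °C, 24 h) grown 24 h in SD+ at 30 °C, 200 rpm, then diluted to OD600 0.1 in SD+ with 12.5 mM N-acetylglucosamine and grown 24 h at 37 °C, 200 rpm. Cells pelleted and resuspended in PPB pH 7.4, then given 12.5 μM test peptide, 7.5 μM PI, ± ZnCl2 (0.5, 1, 2 eq). Confocal imaging at 5 min, RT; PI excitation 488 nm, emission 600–700 nm.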

[4] = Circular dichroism titration for Zn-induced dimerization/aggregation; assay type: physicochemical; conditions: CD, 0-50 μM Hist-5 with 250 μM ZnCl2, PPB (198 nm) or 98% TFE (222 nm), 25 °C; ellipticity linear up to 50 μM
[5] = tested on: C. albicans; assay: Two-dimensional broth microdilution checkerboard assay; assay type: cell-based, Candida albicans SC5314

O=C(O)CN(CCN(CC(=O)O)CC(=O)O)CC(=O)O [EDTA, ethylenediaminetetraacetic acid]
PI uptake into the cytosol ([1]; cells treated with EDTA and PI only, no peptide (Figure S14)): not observed

Cc1ccc(S(=O)(=O)Nc2cc(OCC(=O)O)cc3ccc(C)nc23)cc1 [ZQ, 2-methyl-8-(toluene-p-sulfonamido)-6-quinolyloxyacetic acid]
membrane permeability [2]: poor membrane permeability

DSHAKRHHGYKRKFHEKHHSHRGY [Hist-5, Histatin-5]
membrane activity on hyphae (PI leakage) ([3]; 12.5 μM Hist-5, 7.5 μM PI, with Zn^2+ supplementation): protective effect against Hist-5-induced membrane disruption
membrane activity on hyphae (PI leakage) ([3]; 12.5 μM Hist-5 alone, 7.5 μM PI, 5 min, RT, PPB): able to permeabilize the cell membrane
membrane disruption (PI leakage) ([1]; no added Zn^2+): allows leakage of PI into the cytosol
membrane disruption (PI leakage) ([1]; one or more molar equivalents of Zn^2+): did not cause dye leakage
membrane disruption (PI leakage) ([1]; submolar equivalents of Zn^2+): internalization of PI
Zn-induced peptide dimerization/aggregation [4]: dimerization/aggregation is not occurring
effect of Zn^2+ on fungicidal activity ([5]; Zn^2+ concentration surpassing the Hist-5 concentration (Figure S9)): switched from promoting Hist-5 fungicidal activity to inhibiting it
effect of Zn^2+ supplementation on peptide activity ([5]; sub-inhibitory concentrations of Hist-5, strongest at 1:2 Zn^2+ to peptide (Figure S9)): increase in peptide activity
